Assay results gathered from unrelated publications.
Compare with care: the assays were run in different laboratories.

Compound | assay | system | conditions | measurement | value
O=C1CCC(N2Cc3cc(CO)c(F)cc3C2=O)C(=O)N1 (stereo not drawn) |  | male CD-1 mouse, plasma | intravenous, 1 mg/kg, 1.02 min | concentration | 1790 ng/mL
CN(C)C(=O)c1cc2cnc(Nc3ccc(-c4ccc5c(=O)cc(N6CCOCC6)oc5c4)cc3)nc2n1C1CCCC1.Cl |  | BALB/c mouse, plasma | oral, 20 mg/kg | half-life | 4.6 h
CC(C)n1ncc2c(C(=O)NCC3(C)CNC3)cc(C3CC3)nc21 |  | female BALB/c mouse, plasma | intraperitoneal, 50 mg/kg, 2 h | concentration | 2230 ng/mL
C=CC(=O)NC1CCN(c2ncc3ncnc(Nc4ccc(Oc5ccc6c(c5)ncn6C)c(C)c4)c3n2)CC1 |  |  | pH 7.4 | logP | 4.7
CONC(=O)c1cccc2c1cc(C)n2-c1nc2c(c(NCc3ccccc3)n1)CCCN2 | metabolic stability | dog, liver microsomes | 1 µM, pH 7.4 | microsomal CLint | 84 µL/min/mg
Cc1ccc2c(c1)C(=O)[C@]1(O)CCN(c3ccc4nc(C)ccc4c3)C1=N2 |  | mouse, brain | intraperitoneal, 10 mg/kg, 30 min, single dose | concentration | 1000 nM
Cc1cc2c(C(=O)O)cccc2n1-c1nc2c(c(NCc3ccccc3)n1)CCCN2 | metabolic stability | dog, liver microsomes | 1 µM, pH 7.4 | microsomal CLint | 1.15 µL/min/mg
Cc1ccccc1CN1C(=O)C2=C(CCN(Cc3ccccc3)C2)N2CCN=C12 | potentiometric | water |  | logP | 3.09
Cc1nsc(-c2nnc3n2CCN(C(=O)c2ccc(F)cc2)[C@@H]3C)n1 |  |  |  | logP | 1.5
NCc1cc2c(cc1F)C(=O)N(C1CCC(=O)NC1=O)C2 (stereo not drawn) |  | male CD-1 mouse, plasma | intravenous, 1 mg/kg, 30 min | concentration | 33.2 ng/mL
NCc1ccc(-c2nn(Cc3ccccc3)c3ccccc23)o1 |  | male CD-1 mouse, plasma | intravenous, 5 mg/kg | half-life | 1.08 h
Cc1nc2ccc(OCc3ccc(C(F)(F)F)cc3)cc2[nH]1 |  | male BALB/c mouse, brain | intravenous, 1 mg/kg, 3 h | concentration | 402 ng/g
OCc1ccc(-c2nn(Cc3ccccc3)c3ccccc23)o1 |  | male CD-1 mouse, plasma | intraperitoneal, 30 mg/kg | half-life | 1.3 h
O=C(O)CC[C@H](NC(=O)N[C@@H](CCCCNC(=O)[C@H](Cc1ccc2ccccc2c1)NC(=O)[C@H]1CC[C@H](CNC(=O)CN2CCN(CC(=O)O)CCN(CC(=O)O)CCN(CC(=O)O)CC2)CC1)C(=O)O)C(=O)O | shake flask | water |  | logP | -1.01
Cc1cccc(CNC(=O)c2cn(CCNC(=O)c3ccccc3Sc3c([N+](=O)[O-])ncn3C)c3cc4c(cc3c2=O)OCO4)n1 | metabolic stability | cynomolgus monkey, blood | 1 µM, whole blood | half-life | 5.92 h
